Columns and labels:
[1] = Antiinflammatory activity in human neutrophils assessed as inhibition of FMLP/cytochalasin B-induced superoxide anion generation by measuring superoxide dismutase-inhibitable reduction of ferricytochrome c preincubated for 5 mins followed by FMLP/cytochalasin B-induction by spectrophotometric analysis; assay type: functional, cell-based; conditions: Neutrophil
Summary of the method: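 Neutrophils isolated from healthy donor venous blood (20−30 years old) by dextran sedimentation, Ficoll Hypaque centrifugation and hypotonic erythrocyte lysis, kept at 4 °C in Ca2+-free HBSS pH 7.4. Cells (6 × 10^5 cells/mL) with 0.5 mg/mL ferricytochrome c and 1 mM Ca2+, 37 °C 2 min; compound or 0.1% DMSO 5 min; CB 1 μg/mL 3 min; FMLP 100 nM. A550 followed continuously, ±SOD 100 U/mL; IC50, mean ± SEM, n = 3 or 4.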

[2] = Antiinflammatory activity in human neutrophils assessed as inhibition of fMLP/CB-induced elastase release using MeO-Suc-Ala-Ala-Pro-Val-p-nitroanilide as elastase substrate preincubated for 5 mins followed by fMLP/CB-induction; assay type: functional, cell-based; conditions: Neutrophil
Summary of the method: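 Donor neutrophils (dextran/Ficoll/hypotonic lysis, held at 4 °C in Ca2+-free HBSS pH 7.4) at 6 × 10^5 cells/mL, equilibrated with 100 μM MeO-Suc-Ala-Ala-Pro-Val-p-nitroanilide at 37 °C for 2 min. Compound or 0.1% DMSO vehicle added for 5 min, then activated with FMLP 100 nM plus CB 0.5 μg/mL. A405 read continuously. IC50 given as mean ± SEM, n = 3 or 4.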

Row | SMILES | IC50 [1] | IC50 [2]
1 | COc1c(O)c(-c2c(O)c(OC)c(OC)c3c2CCc2cc(O)ccc2-3)c2c(c1OC)-c1ccc(O)cc1CC2 | 2.5 µM | > 10 µM
2 | O=Cc1ccc(O)cc1 [4-HYDROXYBENZALDEHYDE] | > 10 µM | 3.3 µM
3 | COC1=CC(=O)C2=C(CCc3cc(O)ccc32)C1=O | > 10 µM | > 10 µM
4 | COc1cc(O)c(Cc2ccc(O)cc2)c(CCc2cccc(O)c2)c1 | 3.6 µM | 2.2 µM
5 | COc1cccc(CCc2c(Cc3ccc(O)cc3)c(O)cc(OC)c2Cc2ccc(O)cc2)c1 | 6.3 µM | 4.2 µM
6 | COc1cc(CCc2cccc(O)c2)cc(O)c1-c1c(O)cc(OC)c2c1CCc1cc(O)ccc1-2 | 4.9 µM | > 10 µM
7 | COc1c(O)cc2ccc3cc(O)ccc3c2c1OC [NUDOL] | 1.7 µM | > 10 µM
8 | COc1cc2ccc3cc(O)ccc3c2c(OC)c1O | 2.6 µM | 4.9 µM
9 | COc1c(O)c(Cc2ccc(O)cc2)c2ccc3cc(O)ccc3c2c1OC | 1.6 µM | 1.9 µM
10 | COc1cc(O)cc(CCc2cccc(O)c2)c1Cc1ccc(O)cc1 | 1.7 µM | 2.8 µM
11 | COc1cc(O)cc2c1-c1ccc(O)cc1CC2 | 0.4 µM | > 10 µM
12 | COc1cc(O)c(Cc2ccc(O)cc2)c2ccc3cc(O)ccc3c12 | 0.5 µM | 0.9 µM
13 | COc1cc(O)cc(CCc2cccc(O)c2)c1-c1c(OC)cc(O)c2c1CCc1cc(O)ccc1-2 | 0.4 µM | 0.6 µM
14 | CC[C@H](Nc1ncnc2[nH]cnc12)c1nc2cccc(F)c2c(=O)n1-c1ccccc1 [IDELALISIB] | 0.1 µM | 0.3 µM
15 | COc1cc2ccc3c(-c4c(O)cc(OC)c5c4ccc4cc(O)c(OC)cc45)c(O)cc(OC)c3c2cc1O | 2.8 µM | 1.6 µM
16 | COc1c(O)cc2ccc3c(Cc4ccc(O)cc4)c(O)ccc3c2c1OC | 1.4 µM | 1.3 µM
17 | COc1cc(O)c(Cc2ccc(O)cc2)c2c1-c1ccc(O)cc1CC2 | 0.2 µM | 2 µM
18 | CC(C)C[C@@](O)(CC(=O)OCc1ccc(O[C@@H]2O[C@H](CO)[C@@H](O)[C@H](O)[C@H]2O)cc1)C(=O)OCc1ccc(O[C@@H]2O[C@H](CO)[C@@H](O)[C@H](O)[C@H]2O)cc1 | > 10 µM | > 10 µM
19 | COc1c(Cc2ccc(O)cc2)c(O)c(Cc2ccc(O)cc2)c2c1-c1ccc(O)cc1CC2 | 1.1 µM | 1.8 µM
20 | CC[C@@H](CC[C@@H](C)[C@H]1CC[C@H]2[C@@H]3CC=C4C[C@@H](O[C@@H]5O[C@H](CO)[C@@H](O)[C@H](O)[C@H]5O)CC[C@]4(C)[C@H]3CC[C@]12C)C(C)C | > 10 µM | > 10 µM
21 | COc1cc(O)c(-c2c(O)cc(OC)c3c2ccc2cc(O)ccc23)c2ccc3cc(O)ccc3c12 [CIRRHOPETALANTHIN] | 1.4 µM | 0.6 µM

Row | SMILES | IC50 [1] | IC50 [2]
22 | COc1cc2c(ccc3c(-c4c(O)cc(OC)c5c4ccc4cc(O)c(OC)cc45)c(O)cc(OC)c32)cc1O | 1.5 µM | 0.3 µM
23 | COc1cc2c(cc1O)CCc1c(-c3c(O)cc(OC)c4c3CCc3cc(O)ccc3-4)c(O)cc(OC)c1-2 | 2.4 µM | 0.7 µM
24 | COc1cc2c(cc1O)CCc1cc(O)c(OC)c(OC)c1-2 | 0.2 µM | 5.7 µM
25 | COc1cc(O)cc2c1-c1cc(-c3c(O)cc(OC)c4c3ccc3cc(O)ccc34)c(O)cc1CC2 | 4.2 µM | 1.2 µM
26 | COc1cc(O)cc(CCc2cccc(O)c2)c1 [BATATASIN III] | 0.9 µM | 4.7 µM
27 | COc1cc(CCc2cccc(O)c2)c(Cc2ccc(O)cc2)c(O)c1Cc1ccc(O)cc1 | 1.1 µM | 1.1 µM
28 | COc1cc(O)cc(CCc2ccccc2)c1 | 6.5 µM | > 10 µM
29 | COc1cccc(CCc2cc(O)cc(OC)c2)c1 | 6.5 µM | > 10 µM
30 | COc1cc(O)cc(CCc2ccc(O)c(OC)c2)c1 [GIGANTOL] | 2.1 µM | 3.2 µM
31 | COc1cc2c(ccc3c(-c4c(O)cc(OC)c5c4ccc4cc(O)ccc45)c(O)cc(OC)c32)cc1O | 1.9 µM | 1.7 µM
32 | COc1cc(O)c(-c2c(O)cc3c(c2OC)-c2ccc(O)cc2CC3)c2c1-c1ccc(O)cc1CC2 | 1.8 µM | 1.4 µM
33 | COc1c(O)cc2c(c1OC)-c1ccc(O)cc1CC2 [ERIANTHRIDIN] | 0.3 µM | 2 µM
34 | COc1cc(O)cc2c1-c1cc(-c3c(O)cc(OC)c4c3CCc3cc(O)ccc3-4)c(O)cc1CC2 | 1.5 µM | 0.5 µM
35 | COc1cc(O)c(-c2c(O)c(Cc3ccc(O)cc3)c3c(c2OC)-c2ccc(O)cc2CC3)c2c1-c1ccc(O)cc1CC2 | 0.2 µM | 0.4 µM
36 | COc1cc2c(ccc3cc(O)c(OC)c(OC)c32)cc1O | 2 µM | 2.1 µM
37 | CCOCc1ccc(O)cc1 | > 10 µM | > 10 µM
38 | COc1cc(O)c(-c2c(O)cc(OC)c3c2ccc2cc(O)ccc23)c2c1-c1ccc(O)cc1CC2 [CIRRHOPETALANTHRIN] | 0.9 µM | 0.6 µM
39 | COc1cc(CCc2cccc(O)c2)cc(O)c1Cc1ccc(O)cc1 | 2.2 µM | 0.9 µM
40 | COc1cc(O)c(Cc2ccc(O)cc2)c(CCc2cccc(O)c2)c1Cc1ccc(O)cc1 | 0.7 µM | 0.7 µM
41 | COc1c(Cc2ccc(O)cc2)c(O)cc2c1-c1ccc(O)cc1CC2 | 0.2 µM | 2 µM
